Consider two molecules from ChEMBL document CHEMBL1781935, “Amberlite-IRA-402 (OH) ion exchange resin mediated synthesis of indolizines, pyrrolo [1,2-a] quinolines and isoquinolines: antibacterial and antifungal evaluation of the products” (2011).

The subject of assay [1] is Cryptococcus neoformans. As to the kind of experiment: Antifungal activity against […] after 96 hrs. Format: functional. An outline of the steps:
(§1)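 Clinical isolates grown on Sabouraud dextrose agar at 28 °C. MIC was set by broth dilution in Sabouraud dextrose broth (0.1 ml of 2 × 10^5 spores/ml, 1–1500 µg/ml) or by agar dilution (2 × 10^5 spores/spot), with an antibiotic control, at 28 °C for 96 h. The lowest concentration with no visible growth was taken.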

Assay [2] has as its system Aspergillus niger. Briefly: Antifungal activity against Aspergillus niger after 96 hrs. The class given is functional. An outline of the steps:
as §1

For assay [3], the system named is Candida albicans. Briefly: Antifungal activity against Candida albicans after 96 hrs. The class given is functional. An outline of the steps: as §1
Assay [4] relates to Candida tropicalis. Briefly: Antifungal activity against Candida tropicalis after 96 hrs. The class given is functional. An outline of the steps:
as §1

For assay [5], the system named is Aspergillus niger. As to the kind of experiment: Antifungal activity against Aspergillus niger after 96 hrs by dry weight calculation. Format: functional, organism-based. An outline of the steps: (§2)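 Fungicidal testing with double-fold drug dilutions in Sabouraud dextrose broth. Tubes inoculated with 1 ml spore suspension (2 × 10^5 spores/ml) and shaken at 200 rpm at 28 °C for 96 h. Drug was added at mid-logarithmic growth. Growth was measured as sample dry weight after drying at 60 °C.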

Assay [6] has as its system Candida albicans. As to the kind of experiment: Antifungal activity against Candida albicans after 96 hrs by dry weight calculation. The class given is functional, organism-based. An outline of the steps:
as §2

Assay [7] has as its system Escherichia coli. As to the kind of experiment: Antibacterial activity against Escherichia coli ATCC 25938 at 1 to 1000 ug/ml after overnight incubation by disc diffusion method. The class given is functional. An outline of the steps: (§3)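 Disc diffusion on Mueller-Hinton agar. Plates seeded with 0.1 ml bacterial suspension (2 × 10^6 cfu/ml). Sterile 6 mm paper discs were impregnated with compound solutions at 1–1000 µg/ml and incubated at 37 °C overnight. Read-out was the diameter of the clear inhibition zone. Stocks were 1 mg/ml in 4% Tween 80 or 4% propylene glycol.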
For orientation: A growth-free zone around the sample is the usual read-out of agar diffusion tests.

The subject of assay [8] is Klebsiella pneumoniae. Briefly: Antibacterial activity against Klebsiella pneumoniae isolate J/1/4 at 1 to 1000 ug/ml after overnight incubation by disc diffusion method. Format: functional. An outline of the steps:
as §3

Assay [9] has as its system Staphylococcus aureus. As to the kind of experiment: Antibacterial activity against Staphylococcus aureus ATCC 25923 at 1 to 1000 ug/ml after overnight incubation by disc diffusion method. Format: functional. An outline of the steps:
as §3

The subject of assay [10] is Pseudomonas aeruginosa. Briefly: Antibacterial activity against Pseudomonas aeruginosa ATCC 27853 at 1 to 1000 ug/ml after overnight incubation by disc diffusion method. Format: functional. An outline of the steps: as §3
For assay [11], the system named is Vibrio cholerae. Briefly: Antibacterial activity against Vibrio cholerae isolate 7201 at 1 to 1000 ug/ml after overnight incubation by disc diffusion method. The class given is functional.
Assay [12] deals with Vibrio cholerae. Briefly: Antibacterial activity against Vibrio cholerae isolate 720 at 1 to 1000 ug/ml after overnight incubation by disc diffusion method. Format: functional.
The subject of assay [13] is Bacillus subtilis. Briefly: Antibacterial activity against Bacillus subtilis UC564 at 1 to 1000 ug/ml after overnight incubation by disc diffusion method. Format: functional. An outline of the steps: as §3
The test system of assay [14] is Shigella dysenteriae. Briefly: Antibacterial activity against Shigella dysenteriae isolate 3 at 1 to 1000 ug/ml after overnight incubation by disc diffusion method. Format: functional.
The subject of assay [15] is Enterococcus faecalis. As to the kind of experiment: Antibacterial activity against Enterococcus faecalis isolate 29212 at 1 to 1000 ug/ml after overnight incubation by disc diffusion method. Format: functional. An outline of the steps:
as §3

The subject of assay [16] is Shigella flexneri. Briefly: Antibacterial activity against Shigella flexneri DN13 at 1 to 1000 ug/ml after overnight incubation by disc diffusion method. The class given is functional. An outline of the steps:
as §3

Assay [17] has as its system Salmonella typhi. As to the kind of experiment: Antibacterial activity against Salmonella typhi DIRW at 1 to 1000 ug/ml after overnight incubation by disc diffusion method. The class given is functional. As to conditions: Salmonella enterica subsp. enterica serovar Typhi.
Assay [18] has as its system Vibrio parahaemolyticus. As to the kind of experiment: Antibacterial activity against Vibrio parahaemolyticus isolate 72016 at 1 to 1000 ug/ml after overnight incubation by disc diffusion method. Format: functional. An outline of the steps: as §3
Assay [19] concerns Micrococcus luteus. As to the kind of experiment: Antibacterial activity against Micrococcus luteus AGD1 at 1 to 1000 ug/ml after overnight incubation by disc diffusion method. The class given is functional. An outline of the steps:
as §3

In assay [20] the test system is Salmonella typhimurium. Briefly: Antibacterial activity against Salmonella Typhimurium isolate 11 at 1 to 1000 ug/ml after overnight incubation by disc diffusion method. Format: functional, organism-based. To be noted: Salmonella enterica subsp. enterica serovar Typhimurium. An outline of the steps: as §3
Assay [21] deals with Aspergillus niger. Briefly: Antifungal activity against Aspergillus niger at 1 to 1500 ug/ml after 96 hrs by disc diffusion method. The class given is functional. An outline of the steps:
(§4)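 Disc diffusion on Sabouraud dextrose agar. Plates seeded with 0.1 ml fungal spore suspension (2 × 10^5 spores/ml). Sterile 6 mm discs were impregnated with compound solutions at 1–1500 µg/ml and incubated at 28 °C for 96 h. Read-out was the clear inhibition zone. Strains were clinical isolates.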

Assay [22] relates to Candida albicans. Briefly: Antifungal activity against Candida albicans at 1 to 1500 ug/ml after 96 hrs by disc diffusion method. The class given is functional. An outline of the steps:
as §4

In assay [23] the test system is Candida tropicalis. As to the kind of experiment: Antifungal activity against Candida tropicalis at 1 to 1500 ug/ml after 96 hrs by disc diffusion method. Format: functional. An outline of the steps:
as §4

Assay [24] has as its system Cryptococcus neoformans. As to the kind of experiment: Antifungal activity against […] at 1 to 1500 ug/ml after 96 hrs by disc diffusion method. Format: functional, organism-based. An outline of the steps: as §4
Assay [25] deals with Escherichia coli. Briefly: Antibacterial activity against Escherichia coli ATCC 25938. Format: functional. An outline of the steps: (§5)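 MIC by broth and agar dilution. Broth: 0.1 ml suspension (2 × 10^6 cfu/ml) in Mueller-Hinton broth with test drug at 1–1000 µg/ml, 37 °C overnight. Agar: serial drug dilutions in Mueller-Hinton agar, spot-inoculated with 2 × 10^6 cfu/spot, 37 °C for 24 h. MIC was the lowest concentration with no visible growth. Antibiotic controls were included.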

Assay [26] deals with Klebsiella pneumoniae. Briefly: Antibacterial activity against Klebsiella pneumoniae isolate J/1/4. Format: functional. An outline of the steps:
as §5

Assay [27] concerns Staphylococcus aureus. Briefly: Antibacterial activity against Staphylococcus aureus ATCC 25923. Format: functional. An outline of the steps:
as §5

The subject of assay [28] is Pseudomonas aeruginosa. As to the kind of experiment: Antibacterial activity against Pseudomonas aeruginosa ATCC 27853. The class given is functional. An outline of the steps:
as §5

For assay [29], the system named is Vibrio cholerae. Briefly: Antibacterial activity against Vibrio cholerae isolate 7201. Format: functional.
Assay [30] has as its system Bacillus subtilis. As to the kind of experiment: Antibacterial activity against Bacillus subtilis UC564. Format: functional. An outline of the steps:
as §5

Assay [31] has as its system Shigella dysenteriae. Briefly: Antibacterial activity against Shigella dysenteriae isolate 3. Format: functional.
Assay [32] concerns Enterococcus faecalis. Briefly: Antibacterial activity against Streptococcus faecalis isolate 29212. Format: functional. An outline of the steps:
as §5

The test system of assay [33] is Shigella flexneri. Briefly: Antibacterial activity against Shigella flexneri DN13. Format: functional. An outline of the steps: as §5
Assay [34] relates to Salmonella typhi. As to the kind of experiment: Antibacterial activity against Salmonella typhi DIRW. To be noted: Salmonella enterica. Format: functional, Salmonella enterica subsp. enterica serovar Typhi.
Assay [35] relates to Vibrio parahaemolyticus. As to the kind of experiment: Antibacterial activity against Vibrio parahaemolyticus isolate 72016. The class given is functional. An outline of the steps:
as §5

Assay [36] concerns Micrococcus luteus. As to the kind of experiment: Antibacterial activity against Micrococcus luteus AGD1. Format: functional. An outline of the steps:
as §5

In assay [37] the test system is Salmonella typhimurium. As to the kind of experiment: Antibacterial activity against Salmonella Typhimurium isolate 11. The class given is functional, Salmonella enterica subsp. enterica serovar Typhimurium. As to conditions: Salmonella enterica. An outline of the steps:
as §5

In brackets after ≈: the same amount, converted by molar mass. Activity calls are given as the source filed them. Bounds are passed on as bounds.

The term MIC denotes the smallest concentration in the dilution series that meets the test's criterion for growth inhibition. A high value points to weaker potency. As to `OC(Cn1cncn1)(Cn1cncn1)c1ccc(F)cc1F` [FLUCONAZOLE], the minimum inhibitory concentration (MIC) in [1] stood at 8 µg/mL (≈ 26.1 µM); in assay [2] it was 10 µg/mL (≈ 32.7 µM); in assay [3], 4 µg/mL (≈ 13.1 µM); in assay [4], 8 µg/mL (≈ 26.1 µM).

On to `O=C(c1ccccc1)c1c(-c2ccccc2)cc2c3ccccc3ccn12`, for which the Activity result in assay [5] and in assay [6] was “Dose-dependent effect” in each case. Also, the “diameter of the inhibition zone (DIZ)” value is on record as 10 mm in [7]; 10.5 mm in assay [8]; 8.5 mm in assay [9]; 8.1 mm in assay [10]; 9 mm in assay [11]; 9 mm in [12]. The “diameter of the inhibition zone (DIZ)” value in assay [13] is recorded as 10.2 mm; in assay [14] it was 8 mm; in assay [21], 12 mm; in assay [22] it was 30 mm; in assay [23], 10 mm. The “diameter of the inhibition zone (DIZ)” value in assay [15], in assay [16], in assay [17], in assay [18], in assay [19] and in assay [20] was “inactive” throughout. Moreover, the “diameter of the inhibition zone (DIZ)” value in [24] is “inactive”. The MIC in assay [2] is 500 µg/mL (≈ 1440 µM); in [3], 500 µg/mL (≈ 1440 µM); in assay [4], 1000 µg/mL (≈ 2880 µM); in assay [25], 32 µg/mL (≈ 92.1 µM); in assay [26] it was 64 µg/mL (≈ 184 µM); in assay [27] it was 128 µg/mL (≈ 368 µM). Moreover, the MIC in assay [28] is 128 µg/mL (≈ 368 µM); in [29] it was 64 µg/mL (≈ 184 µM); in assay [30], 32 µg/mL (≈ 92.1 µM); in assay [31], 128 µg/mL (≈ 368 µM); in assay [32] it was 500 µg/mL (≈ 1440 µM); in assay [33], 500 µg/mL (≈ 1440 µM). For the same molecule, the MIC was above 500 µg/mL in assay [34], 500 µg/mL (≈ 1440 µM) in assay [35], 500 µg/mL (≈ 1440 µM) in assay [36] and above 500 µg/mL in assay [37].
